The values that follow come from ChEMBL document CHEMBL4334469, “Integrated Synthetic, Biophysical, and Computational Investigations of Covalent Inhibitors of Prolyl Oligopeptidase and Fibroblast Activation Protein α” (J Med Chem, 2019).

One assay has as its target T1, Prolyl endopeptidase (Homo sapiens, UniProt P48147).
T1 sequence (P48147 whole entry): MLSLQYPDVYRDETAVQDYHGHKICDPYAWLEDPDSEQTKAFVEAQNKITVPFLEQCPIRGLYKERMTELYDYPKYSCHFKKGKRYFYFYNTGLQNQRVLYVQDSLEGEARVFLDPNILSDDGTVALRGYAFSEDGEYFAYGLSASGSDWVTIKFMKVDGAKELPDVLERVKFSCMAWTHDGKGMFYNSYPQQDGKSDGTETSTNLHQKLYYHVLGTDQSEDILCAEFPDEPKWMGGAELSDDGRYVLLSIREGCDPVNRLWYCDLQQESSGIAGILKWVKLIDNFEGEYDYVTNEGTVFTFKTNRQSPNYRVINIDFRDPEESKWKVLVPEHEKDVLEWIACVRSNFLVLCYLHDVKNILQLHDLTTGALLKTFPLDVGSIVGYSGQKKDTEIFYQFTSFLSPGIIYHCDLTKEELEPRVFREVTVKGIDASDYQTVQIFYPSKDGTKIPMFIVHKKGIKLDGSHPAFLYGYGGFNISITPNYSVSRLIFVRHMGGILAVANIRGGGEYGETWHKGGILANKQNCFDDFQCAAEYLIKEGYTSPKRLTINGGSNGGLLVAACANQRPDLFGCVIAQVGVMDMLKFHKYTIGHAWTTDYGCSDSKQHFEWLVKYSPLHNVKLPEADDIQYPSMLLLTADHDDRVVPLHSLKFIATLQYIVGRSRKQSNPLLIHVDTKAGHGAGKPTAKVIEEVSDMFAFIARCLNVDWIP
The experiment in a line: (§1) Inhibition of recombinant human POP pre-incubated for 30 mins before addition of ZGP-pNA substrate by absorbance assay.

For assay [1], the target named is Prolyl endopeptidase FAP (Homo sapiens) (UniProt Q12884). The experiment in a line: Inhibition of human recombinant FAP at 100 uM using fluorogenic DPP substrate1 relative to control.
Assay [2] deals with T2, Prolyl endopeptidase (Homo sapiens) (UniProt P48147).
T2 sequence (whole entry): T1 sequence (P48147 whole entry)
Described as §1.

The nature of assay [3]: Drug metabolism in buffer assessed as formation of [(2R)-1-(2-benzyl-3-oxo-isoindoline-4-carbonyl)pyrrolidin-2-yl]boronic acid after 10 mins by LC-MS analysis. Summed up:
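Boronic ester hydrolysis was followed by LC-MS (UHPLC-QTOF, positive ESI). Ester from a 100 mM DMSO stock was diluted 1:10 into buffer in a capped autosampler vial. Aliquots were taken at 5 min intervals and loop-injected in 1:1 water/acetonitrile with 0.1% formic acid. The boronic ester remaining was tracked over time.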

The target of assay [4] is Prolyl endopeptidase FAP (Homo sapiens) (UniProt Q12884). The experiment in a line: Inhibition of human recombinant FAP at 10 uM using fluorogenic DPP substrate1 relative to control.
For another assay, the target named is T3, Prolyl endopeptidase FAP (Homo sapiens, UniProt Q12884).
T3 sequence (Q12884 whole entry): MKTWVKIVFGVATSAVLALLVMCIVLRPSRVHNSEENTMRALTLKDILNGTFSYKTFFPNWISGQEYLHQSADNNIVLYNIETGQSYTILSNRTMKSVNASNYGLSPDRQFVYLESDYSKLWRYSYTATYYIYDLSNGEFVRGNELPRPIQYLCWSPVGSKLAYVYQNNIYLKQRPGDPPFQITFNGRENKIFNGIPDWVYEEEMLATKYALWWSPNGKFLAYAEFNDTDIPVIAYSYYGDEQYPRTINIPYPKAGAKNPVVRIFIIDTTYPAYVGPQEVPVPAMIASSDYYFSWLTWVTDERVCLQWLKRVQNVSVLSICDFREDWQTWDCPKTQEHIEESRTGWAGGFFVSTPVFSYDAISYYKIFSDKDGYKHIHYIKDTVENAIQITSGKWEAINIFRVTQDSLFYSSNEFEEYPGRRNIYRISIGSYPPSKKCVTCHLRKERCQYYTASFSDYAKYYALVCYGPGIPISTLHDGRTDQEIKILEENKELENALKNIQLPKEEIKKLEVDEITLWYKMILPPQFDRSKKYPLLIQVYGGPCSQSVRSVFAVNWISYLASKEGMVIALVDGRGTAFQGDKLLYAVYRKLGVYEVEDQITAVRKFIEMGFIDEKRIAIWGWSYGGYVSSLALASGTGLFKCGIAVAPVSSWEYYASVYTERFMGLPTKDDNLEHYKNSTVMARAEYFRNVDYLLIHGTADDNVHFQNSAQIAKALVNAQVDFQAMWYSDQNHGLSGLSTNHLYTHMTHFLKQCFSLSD
The experiment in a line: Inhibition of FAP (unknown origin).

Active and inactive are the calls of the source. No cut-off for these calls is given here. Peptide text beside a SMILES is read from it. * marks the point of attachment. Cbz = O=C(OCc1ccccc1)*

Usually Ki stands for the dissociation constant of the complex between target and ligand, obtained from inhibition or displacement. In general, inhibition refers to the change of the read-out against control, counted positive when it falls. With `N#C[C@@H]1C[C@@H](F)CN1C(=O)c1cccc2c1C(=O)N(Cc1ccccc1)C2`, the Ki at Prolyl endopeptidase is > 100 µM. Also, the inhibition in assay [1] is < 5%.
As to `CC1(C)[C@@H]2C[C@@H](O)[C@@](C)(O)[C@H]1C2`, the inhibition entry in assay [2] is “inactive”.
As to `CC1(C)[C@H]2C[C@@H]3OB([C@@H]4CCCN4C(=O)c4cccc5c4C(=O)N(Cc4ccccc4)C5)O[C@]3(C)[C@@H]1C2`, in assay [1], the inhibition is < 5%. For the same compound, the Drug metabolism in assay [3] is 90%.
With `O=C[C@@H]1CCCN1C(=O)[C@@H]1CCCN1C(=O)OCc1ccccc1` (Cbz-Pro-Pro-aldehyde), in assay [1], the inhibition is < 5%.
Same read-out and setting: the figure for `O=C(c1cccc2c1C(=O)N(Cc1ccccc1)C2)N1CC[C@@H](F)C1` is < 5%.
Regarding `O=C[C@@H]1CCCN1C(=O)c1cccc2c1C(=O)N(Cc1ccccc1)C2`, the inhibition in assay [1] is 80%; in assay [4], 11%.
For the compound `O=C(c1cccc2c1C(=O)N(Cc1ccccc1)C2)N1CCCC1`, in assay [1], the inhibition is < 5%.
One may read the IC50 as the midpoint of a concentration-inhibition curve. Lower therefore signals higher potency. Consider `CC(C)[C@H](NC(=O)c1ccncc1)C(=O)N1CCC[C@H]1B(O)O`, for which the IC50 on Prolyl endopeptidase FAP was > 100 µM.
For `N#C[C@@H]1CCCN1C(=O)c1cccc2c1C(=O)N(Cc1ccccc1)C2`, in assay [1], the inhibition came to 20%.
With `N#C[C@@H]1C[C@H](F)CN1C(=O)c1cccc2c1C(=O)N(Cc1ccccc1)C2`, the Ki on Prolyl endopeptidase was found to be 0.17 µM. The inhibition in assay [1] was < 5%.
With `O=C(c1cccc2c1C(=O)N(Cc1ccccc1)C2)N1CC[C@H](F)C1`, the inhibition in assay [1] was < 5%.
As to `N#C[C@@H]1CC(F)(F)CN1C(=O)c1cccc2c1C(=O)N(Cc1ccccc1)C2`, the Ki on Prolyl endopeptidase is 3.3 µM. The inhibition in assay [1] is < 5%.
